Shown are actives, neighbours in structure and some others; about 3% of the full set was active somewhere.
SENP8 block-1 – SENP8 protease inhibitors, primary screen, biochemical, luminescence | purified SENP8, Z-RLRGG-aminoluciferin cleavage | inhibition, % at 10 µM | actives 1.2% (n = 330,000); in the data active means inhibition above about 50%
Apaf1 inhib – inhibitors of human Apaf-1 apoptosome, primary screen, biochemical, DEVD-Rh110 fluorescence, uHTS | inhibition, % at 20 µM | Apoptotic protease-activating factor 1 (Homo sapiens), O14727 | actives 0.71% (n = 330,000) | reconstituted apoptosome caspase-3 activity; active means inhibition of at least 40% at 20 µM;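 further: plate controls were DMSO wells for no effect and DEVD-CHO caspase inhibitor wells for full effect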
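System: reconstituted apoptosome with Apaf-1, cytochrome c, caspase-9, procaspase-3, dATP; Signal: Rh110 fluorescence intensity; Schedule: 30 min compound preincubation, 50 min activation, room temperature; Reagent: cytochrome c trigger plus (Z-DEVD)2-Rh110 caspase-3 substrate.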
UBC13 polyUb – UBC13 polyubiquitin chain formation inhibitors, primary screen, biochemical, TR-FRET, uHTS; Ubiquitin-conjugating enzyme E2 N (Homo sapiens), P61088; inhibition, % at 20 µM; actives 0.47% (n = 330,000); AID 485273, 2010; in the data active means inhibition above about 45%, passing the limit was not always enough
Target sequence (P61088 whole entry, looked up): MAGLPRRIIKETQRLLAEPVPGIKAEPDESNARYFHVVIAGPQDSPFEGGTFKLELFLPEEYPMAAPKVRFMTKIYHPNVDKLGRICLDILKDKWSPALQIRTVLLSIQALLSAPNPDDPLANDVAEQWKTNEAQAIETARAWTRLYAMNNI
SENP7 block – SENP7 protease inhibitors, primary screen, biochemical, luminescence, uHTS; Sentrin-specific protease 7 (Homo sapiens), Q9BQF6; recombinant SENP7, Z-RLRGG-aminoluciferin luminescence, 40 min; inhibition, % at 5 µM; actives 1.5% (n = 330,000); AID 434973, 2010;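 active means inhibition above about 50% at the single test dose, limit read from the data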;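 further: plate controls were DMSO with enzyme for no effect and no enzyme buffer wells for full effect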
SENP6 inh – SENP6 protease inhibitors, primary screen, biochemical, luminescence, uHTS; AID 2599, 2010; Recombinant SENP6 catalytic domain, aminoluciferin luminescence; Sentrin-specific protease 6 (Homo sapiens), Q9GZR1; inhibition, % at 10 µM; actives 1.8% (n = 330,000);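 active means inhibition above about 50% at the single tested dose, limit read from the data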;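 further: plate controls were DMSO wells with enzyme for no effect and DMSO wells lacking enzyme for full effect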
Target sequence (Q9GZR1 628-1112 limits assumed): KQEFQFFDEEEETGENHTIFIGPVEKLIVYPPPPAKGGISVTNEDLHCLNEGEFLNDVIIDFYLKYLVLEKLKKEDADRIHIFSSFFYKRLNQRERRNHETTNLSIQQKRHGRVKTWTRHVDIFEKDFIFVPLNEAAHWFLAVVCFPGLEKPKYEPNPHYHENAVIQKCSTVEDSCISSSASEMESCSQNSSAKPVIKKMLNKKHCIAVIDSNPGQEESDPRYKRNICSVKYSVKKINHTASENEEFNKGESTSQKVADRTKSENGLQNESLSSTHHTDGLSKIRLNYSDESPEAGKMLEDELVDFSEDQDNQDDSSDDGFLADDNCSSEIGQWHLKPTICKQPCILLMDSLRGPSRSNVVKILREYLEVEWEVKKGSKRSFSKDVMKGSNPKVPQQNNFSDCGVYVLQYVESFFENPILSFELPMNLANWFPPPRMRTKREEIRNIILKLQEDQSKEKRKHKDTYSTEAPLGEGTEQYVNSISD
SENP8 block-2 – human SENP8 protease inhibitors, primary screen, biochemical, fluorescence, Nedd8 protein substrate, uHTS. recombinant SENP8. AID 602440, 2012. actives 0.64% (n = 360,000). inhibition, % at 20 µM; in the data active means inhibition mostly above about 40%, no sharp cut-off; inactive means mostly below about 27%
Apaf-1 inh conf – Apaf-1 inhibitors, single-dose retest, confirmation, biochemical, fluorescence, DEVD-Rh110, 20 µM; reconstituted apoptosome, caspase-3 DEVD-Rh110 fluorescence; inhibition, % at 20 µM; actives 25% (n = 1,800); shares compounds with Apaf1 inhib; AID 504614, 2011;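 active means mean inhibition of at least 40% at 20 µM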;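 further: plate controls were DMSO wells for no effect and DEVD-CHO caspase inhibitor control wells for full effect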
Rh110 quench – Rh110 fluorescence interference by putative Apaf-1 inhibitors, confirmation, artefact control for Apaf-1 inhibitor project, biochemical, 20 µM; AID 504615, 2011; 1,800 tested, under 10 active; shares compounds with Apaf1 inhib; activation (fluorescence interference), % at 20 µM; quenched caspase reaction;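 active means signal rise of 40% or more at 20 µM, treated as a fluorescence artifact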
Apaf1 inh interf – fluorescence interference of Apaf-1 inhibitor hits, dose response, artefact control for Apaf-1 inhibitor project | IC50, µM | shares compounds with Apaf1 inhib | fluorescence interference counterscreen, Apaf-1 assay format | 460 tested, under 10 active; call rule not given here
* hit, by the source's call.

Results for Cc1ccc2[nH]c(=O)c(C(c3nnnn3CC3CCCO3)N3CCc4ccccc4C3)cc2c1 (centres undefined) ?
SENP8 block-1: 24; Apaf1 inhib: 66*; UBC13 polyUb: 0; SENP7 block: 34; SENP6 inh: 49; SENP8 block-2: -26; Apaf-1 inh conf: 17; Rh110 quench: 9

What do the screens show for `OC(c1ccc(CN2CCCCC2)cc1)c1ncc(-c2ccccc2)[nH]1` (centres undefined)?
SENP8 block-2: -7

How did Cc1ccccc1Oc1ccc2c(c1)[C@@H]1C[C@H](N(C)C(=S)Nc3ccc(F)cc3)[C@H]([C@H](C)O)C(=O)N1CC2 do in these assays?
SENP8 block-2: -4

What do the screens show for `Cc1cc(C(=O)N/N=C/c2ccc(-c3cccc(Cl)c3Cl)o2)n[nH]1`?
SENP8 block-1: -14; Apaf1 inhib: 6; UBC13 polyUb: 2; SENP7 block: -3; SENP6 inh: -23; SENP8 block-2: -304

How did c1csc(-c2ccc3nncn3c2)c1 do in these assays?
SENP8 block-2: -54

How did Cn1cc(Cc2ccc(C(=O)N3CCCCC3)cn2)c2ccccc21 do in these assays?
SENP8 block-2: -6

Results for CN(C)c1ncc(C2=C(Cl)C(=O)C(N3CCCC3)=C(Cl)C2=O)s1 ?
SENP8 block-1: 32; Apaf1 inhib: 83*; UBC13 polyUb: -57; SENP7 block: 19; SENP6 inh: 17; SENP8 block-2: 46*; Apaf-1 inh conf: 42*; Rh110 quench: 3; Apaf1 inh interf: >100

How did CC1(C)OC(C)(C)/C(=C/Nc2ccc(O)cc2)C1=O do in these assays?
SENP8 block-1: 4; Apaf1 inhib: 48*; UBC13 polyUb: -6; SENP7 block: 24; SENP6 inh: 39; SENP8 block-2: -3; Apaf-1 inh conf: 14; Rh110 quench: -3

How did COc1cc(/C=C2/C(=O)N(c3ccc([N+](=O)[O-])cc3)N=C2N2CCOCC2)ccc1O do in these assays?
SENP8 block-1: -1; Apaf1 inhib: 86*; UBC13 polyUb: -126; SENP7 block: 21; SENP6 inh: 42; SENP8 block-2: 64*; Apaf-1 inh conf: 39; Rh110 quench: 3

What do the screens show for `CN(C)c1ccc(C2C3=C(CCCC3=O)OC3=C2C(=O)CCC3)cc1`?
SENP8 block-1: 7; Apaf1 inhib: 7; UBC13 polyUb: -3; SENP7 block: 16; SENP6 inh: 5; SENP8 block-2: 26

How did CCC(CO)Oc1cc(NCc2cccc(C(F)(F)F)c2)c2ncn(C(C)C)c2c1 (centres undefined) do in these assays?
SENP8 block-1: 4; Apaf1 inhib: 41*; UBC13 polyUb: -1; SENP7 block: 5; SENP6 inh: 14; SENP8 block-2: 14; Apaf-1 inh conf: 18; Rh110 quench: 14

Results for CC(=O)N1CCN(c2ccc([N+](=O)[O-])c(NCC3CCCO3)c2)CC1 (centres undefined) ?
SENP8 block-1: -1; Apaf1 inhib: 3; UBC13 polyUb: -40; SENP7 block: 7; SENP6 inh: 2; SENP8 block-2: 36

What do the screens show for `Cc1ccccc1NC1=C/C(=N\S(=O)(=O)c2cccs2)c2ccccc2C1=O`?
SENP8 block-1: 90*; Apaf1 inhib: 97*; UBC13 polyUb: -167; SENP7 block: 89*; SENP6 inh: 86*; SENP8 block-2: 99*; Apaf-1 inh conf: 99*; Rh110 quench: -7; Apaf1 inh interf: >100

Results for COc1ccc(Cn2nc(-c3ccccc3)c(N3CCCCC3)cc2=O)cc1 ?
SENP8 block-1: 9; Apaf1 inhib: 46*; UBC13 polyUb: -4; SENP7 block: 6; SENP6 inh: 5; SENP8 block-2: 15; Apaf-1 inh conf: 17; Rh110 quench: 10

How did O=C(Cc1ccccc1)NC1(O)C(=O)c2ccccc2C1=O do in these assays?
SENP8 block-1: 30; Apaf1 inhib: 85*; UBC13 polyUb: -21; SENP7 block: 13; SENP6 inh: 42; SENP8 block-2: 50*; Apaf-1 inh conf: 69*; Rh110 quench: 7; Apaf1 inh interf: >100

How did CC1(C)Cc2ccccc2C2=NNC(=O)C2=N1 do in these assays?
SENP8 block-1: 3; Apaf1 inhib: 62*; UBC13 polyUb: -53; SENP7 block: 12; SENP6 inh: 41; SENP8 block-2: -396; Apaf-1 inh conf: 64*; Rh110 quench: 3; Apaf1 inh interf: >100

How did CCOC(=O)N1CCN(C(=O)c2cccc(S(=O)(=O)Nc3ccc(OC)cc3)c2)CC1 do in these assays?
SENP8 block-1: -6; Apaf1 inhib: 51*; UBC13 polyUb: 11; SENP7 block: 2; SENP6 inh: -4; SENP8 block-2: 14; Apaf-1 inh conf: 34; Rh110 quench: -2

Results for O=C1NC[C@H](CCCCN2C[C@H](Cc3ccc(O)cc3)N(Cc3ccccc3)C(=O)C2=O)N(CC2CCCCC2)C1=O ?
SENP8 block-2: 13

How did CCc1nc2c(OCc3cccc(Cl)c3)cccn2c1N(C)C(=O)C1CC1 do in these assays?
SENP8 block-2: 3

How did CC(C)c1ccc(CN2CCC2(C)C(=O)Nc2cnc3ccccc3c2)cc1 (centres undefined) do in these assays?
SENP8 block-2: -5

Results for COc1ccc2c3c(n(C(=O)OC(C)(C)C)c2c1)C1CC=C(COC(C)=O)CN1CC3 (centres undefined) ?
SENP8 block-2: -377

Results for CN1CCN(c2ccc(-c3cccc(NC(=O)COc4ccccc4)c3)nn2)CC1 ?
SENP8 block-1: 7; Apaf1 inhib: 47*; UBC13 polyUb: 0; SENP7 block: 14; SENP6 inh: 28; SENP8 block-2: 18; Apaf-1 inh conf: 14; Rh110 quench: 5

What do the screens show for `C(=Nc1cccc2c(N=Cc3ccco3)cccc12)c1ccco1`?
SENP8 block-1: 72*; Apaf1 inhib: 92*; UBC13 polyUb: -87; SENP7 block: 30; SENP6 inh: 86*; SENP8 block-2: -396; Apaf-1 inh conf: 28; Rh110 quench: 0

Results for CCCNC(=O)N[C@H]1C=C[C@H](CC(=O)OC)O[C@@H]1CO ?
SENP8 block-2: 15

How did Cc1cn2nc(N)c3ccccc3c2n1 do in these assays?
SENP8 block-1: -2; Apaf1 inhib: 2; UBC13 polyUb: 9; SENP7 block: -4; SENP6 inh: -3; SENP8 block-2: inactive

From PubChem BioAssay
